Activity calls are given as the source filed them. The calls are words filed in the database; no cut-off is given here.
How the values were obtained:
[1] = molecular target: T1, Asparagine synthetase [glutamine-hydrolyzing] (Homo sapiens) (UniProt P08243); test: Inhibition of asparagine synthetase in human KB cells at 1 mM; assay type: cell-based
T1 sequence (whole entry): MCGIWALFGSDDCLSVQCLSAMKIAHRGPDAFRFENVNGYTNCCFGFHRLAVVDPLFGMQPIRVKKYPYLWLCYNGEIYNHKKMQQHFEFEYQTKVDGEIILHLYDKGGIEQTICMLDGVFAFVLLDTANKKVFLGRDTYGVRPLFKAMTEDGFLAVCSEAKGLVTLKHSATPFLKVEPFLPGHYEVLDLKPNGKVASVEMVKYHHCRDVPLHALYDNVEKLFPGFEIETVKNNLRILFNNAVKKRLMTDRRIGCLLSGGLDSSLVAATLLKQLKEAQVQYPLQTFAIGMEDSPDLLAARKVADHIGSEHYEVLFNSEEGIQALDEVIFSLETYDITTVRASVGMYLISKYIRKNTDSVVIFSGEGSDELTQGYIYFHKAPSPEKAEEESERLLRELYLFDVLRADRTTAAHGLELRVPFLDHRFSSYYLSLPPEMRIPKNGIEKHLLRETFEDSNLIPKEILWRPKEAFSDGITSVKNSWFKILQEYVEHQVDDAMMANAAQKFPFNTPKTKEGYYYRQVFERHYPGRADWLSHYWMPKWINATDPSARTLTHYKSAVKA

[2] = molecular target: T2, Asparagine synthetase [glutamine-hydrolyzing] (Rattus norvegicus) (UniProt P49088); test: Inhibition of asparagine synthetase isolated from rat bearing Novikoff hepatoma cells using [14C]-L-aspartic acid as substrate at 2 mM incubated 15 mins prior to substrate addition measured after 30 mins
T2 sequence (whole entry): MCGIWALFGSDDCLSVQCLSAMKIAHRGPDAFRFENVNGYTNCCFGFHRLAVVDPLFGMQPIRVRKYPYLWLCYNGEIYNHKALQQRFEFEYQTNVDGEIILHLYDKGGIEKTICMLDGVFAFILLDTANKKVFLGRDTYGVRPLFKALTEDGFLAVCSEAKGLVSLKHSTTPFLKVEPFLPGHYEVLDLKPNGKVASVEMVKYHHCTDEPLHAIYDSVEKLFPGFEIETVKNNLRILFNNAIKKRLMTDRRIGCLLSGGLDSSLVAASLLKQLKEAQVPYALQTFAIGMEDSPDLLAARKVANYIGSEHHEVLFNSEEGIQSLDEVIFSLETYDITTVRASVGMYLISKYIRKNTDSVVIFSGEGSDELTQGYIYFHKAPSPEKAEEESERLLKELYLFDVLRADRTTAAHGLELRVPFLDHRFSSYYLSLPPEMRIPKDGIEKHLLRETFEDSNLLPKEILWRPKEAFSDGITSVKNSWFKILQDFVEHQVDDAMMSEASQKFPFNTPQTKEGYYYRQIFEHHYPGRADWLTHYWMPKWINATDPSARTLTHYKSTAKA
Summary of the method: (§1)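 ASase partially purified from excised rat Novikoff hepatoma (specific activity 0.51 μmol asparagine/mg protein/30 min). Enzyme and inhibitor were preincubated with 100 μmol Tris at pH 8.0 for 15 min at 37 °C. L-glutamine (20.0 μmol), L-aspartic acid (2.0 μmol) and L-aspartic acid-¹⁴C (2×10⁶ dpm) were then added and incubated 30 min at 37 °C. Isolated L-asparagine-¹⁴C was counted by scintillation. Percent inhibition came from duplicates on three separate days with fresh inhibitor solutions.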

[3] = molecular target: T2, Asparagine synthetase [glutamine-hydrolyzing] (Rattus norvegicus); test: Competitive inhibition of rat asparagine synthetase using L-aspartic acid as substrate incubated 15 mins prior to substrate addition measured after 30 mins by double reciprocal plot analysis
Summary of the method: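 Partially purified rat Novikoff hepatoma ASase was preincubated with inhibitor in Tris at pH 8.0 for 15 min at 37 °C. L-glutamine was then added with L-aspartic acid varied at 0.25, 0.50, 1.0 and 2.0 mM final, plus ¹⁴C-aspartate (2×10⁶ dpm/tube, 206 mCi/mmol), and incubated 30 min at 37 °C. L-asparagine-¹⁴C was measured. Double-reciprocal plots were fitted by least-squares regression.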

[4] = molecular target: T3, Asparagine synthetase [glutamine-hydrolyzing] (Mus musculus) (UniProt Q61024); test: Inhibition of asparagine synthetase in mouse L5178Y/AR cells at 1 mM; assay type: cell-based
T3 sequence (whole entry): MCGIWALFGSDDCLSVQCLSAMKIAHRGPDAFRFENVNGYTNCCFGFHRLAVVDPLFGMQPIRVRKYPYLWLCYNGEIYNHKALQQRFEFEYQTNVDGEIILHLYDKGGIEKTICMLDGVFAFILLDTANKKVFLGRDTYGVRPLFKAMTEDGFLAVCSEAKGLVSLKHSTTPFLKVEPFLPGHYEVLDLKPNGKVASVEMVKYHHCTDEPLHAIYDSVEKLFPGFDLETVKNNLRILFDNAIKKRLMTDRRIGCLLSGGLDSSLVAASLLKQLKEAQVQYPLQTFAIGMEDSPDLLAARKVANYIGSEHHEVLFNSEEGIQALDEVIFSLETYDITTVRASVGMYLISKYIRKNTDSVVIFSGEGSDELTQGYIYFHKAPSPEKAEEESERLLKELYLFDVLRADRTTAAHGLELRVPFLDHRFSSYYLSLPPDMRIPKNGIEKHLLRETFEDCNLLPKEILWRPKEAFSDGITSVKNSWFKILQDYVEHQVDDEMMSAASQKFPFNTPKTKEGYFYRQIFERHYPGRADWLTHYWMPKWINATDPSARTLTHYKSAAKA

[5] = molecular target: T3, Asparagine synthetase [glutamine-hydrolyzing] (Mus musculus); test: Inhibition of asparagine synthetase in mouse L5178Y/AR cells at 10 mM; assay type: cell-based
[6] = test system: P388; test: Antitumor activity against mouse P388 cells […] in mouse assessed as increase in life span; assay type: functional
Summary of the method: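 In vivo screen run by the National Cancer Institute Drug Research and Development Program in CDF₁ mice bearing P-388 lymphocytic leukemia, an asparaginase-resistant line. The read-out was increase in life span.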

[7] = molecular target: T2, Asparagine synthetase [glutamine-hydrolyzing] (Rattus norvegicus); test: Inhibition of asparagine synthetase isolated from rat bearing Novikoff hepatoma cells using [14C]-L-aspartic acid as substrate at 1 mM incubated 15 mins prior to substrate addition measured after 30 mins; summary of the method: as §1

SMILES | inhibition [2] [%] | inhibition [5] | further results
NC(CC(=O)NO)C(=O)O (racemic) |  |  | inhibition [1]: 36%
N[C@@H](CS(N)(=O)=O)C(=O)O | 25.8 |  | 
N[C@@H](CC(=O)NO)C(=O)O | 15.8 |  | inhibition [3]: inactive
N[C@@H](CS(=O)(=O)NCCCl)C(=O)O | 0 |  | inhibition [4]: inactive
N[C@@H](CS(=O)(=O)NNC(=O)c1ccc(S(=O)(=O)F)cc1)C(=O)O | 43.1 | inactive | 
CCOC(=O)/C=C/C(=O)NNS(=O)(=O)C[C@H](N)C(=O)O | 37.3 | inactive | Activity [6]: inactive
N[C@@H](CS(=O)(=O)NO)C(=O)O | 96.5 | 81% | inhibition [7]: 77.6%; inhibition [3]: Active; inhibition [4]: 23%; Activity [6]: inactive
N[C@@H](CS(=O)(=O)NCc1ccc(S(=O)(=O)F)cc1)C(=O)O | 29.5 | inactive | 

Source: ChEMBL document CHEMBL3243960
